In ChEMBL document CHEMBL1140411, “Deoxyuridine triphosphate nucleotidohydrolase as a potential antiparasitic drug target” (J Med Chem, 2005) one finds SI, IC50 and Ki data, which are given here for 3 compounds.

SMILES strings stand for the structures.

Test [1] has as its target T1, dUTP pyrophosphatase (Plasmodium falciparum 3D7) (UniProt Q8II92).
T1 sequence (whole entry): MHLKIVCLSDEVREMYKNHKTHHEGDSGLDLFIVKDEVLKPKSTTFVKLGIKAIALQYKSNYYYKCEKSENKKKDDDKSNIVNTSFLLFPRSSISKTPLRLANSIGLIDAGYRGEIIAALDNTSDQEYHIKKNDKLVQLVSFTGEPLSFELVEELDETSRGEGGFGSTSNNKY
The experiment in a line: Selectivity index for Plasmodium falciparum deoxyuridine 5'-triphosphate nucleotidohydrolase defined as (Ki Human)/(Ki Plasmodium falciparum); na= not relevant. A digest of the protocol: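 Ratio of human dUTPase Ki to P. falciparum dUTPase Ki. Both Ki values came from stopped-flow pH-indicator assays following dUTP hydrolysis, with Ki derived from the dependence of apparent KM on inhibitor concentration.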

Test [2] relates to Trypanosoma cruzi. Put plainly: In vitro growth inhibitory activity against Trypanosoma cruzi in rat L-6 cells upon incubation at 37 degrees C in 5% CO2 atmosphere for 4 days. The class given is functional, organism-based. To be noted: L6, 96 h. A digest of the protocol: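 L-6 cells seeded at 2000 cells/well in RPMI 1640 with 10% FBS and 2 mM L-glutamine. After 24 h, 5000 T. cruzi Tulahuen C2C4 LacZ trypomastigotes added with serial drug dilutions, then 4 days at 37 °C, 5% CO2. CPRG/Nonidet substrate added and colour read at 540 nm after 2-4 h. IC50 from sigmoidal curve. Twice independently, in duplicate.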

Test [3] deals with L6. The experiment in a line: In vitro cytotoxicity aganist rat skeletal myoblasts (L-6 cells) after 72 hours. The following applies: L6, 72 h. The class given is functional, cell-based. A digest of the protocol:
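L-6 rat skeletal myoblasts seeded at 4 × 10^4 cells/mL in RPMI 1640 with 10% FBS and 2 mM L-glutamine. After 24 h, medium replaced with a serial drug dilution, then 72 h at 37 °C, 5% CO2. Alamar Blue added for a further 2-4 h. Fluorescence read at ex 536/em 588 nm. Run twice independently, in duplicate.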

The target in test [4] is T2, dUTP pyrophosphatase (Leishmania major, UniProt O15826).
T2 sequence (O15826 whole entry): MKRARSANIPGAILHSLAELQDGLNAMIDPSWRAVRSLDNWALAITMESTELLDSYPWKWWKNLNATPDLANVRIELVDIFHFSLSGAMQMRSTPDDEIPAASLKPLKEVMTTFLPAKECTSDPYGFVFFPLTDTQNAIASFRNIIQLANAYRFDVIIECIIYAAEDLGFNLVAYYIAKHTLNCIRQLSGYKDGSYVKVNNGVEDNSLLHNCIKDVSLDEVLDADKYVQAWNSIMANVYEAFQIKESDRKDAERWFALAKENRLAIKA
Put plainly: Inhibitory constant against Leishmania major deoxyuridine 5'-triphosphate nucleotidohydrolase.

Test [5] deals with Plasmodium falciparum. The experiment in a line: In vitro inhibitory activity against Plasmodium falciparum as [3H]hypoxanthine (50 uL) incorporation at 37C. Format: functional, organism-based.
The target in test [6] is T3, dUTP pyrophosphatase (Plasmodium falciparum 3D7, UniProt Q8II92).
T3 sequence (Q8II92 whole entry): T1 sequence (whole entry)
Put plainly: Inhibitory constant against Plasmodium falciparum deoxyuridine 5'-triphosphate nucleotidohydrolase expressed in Escherichia coli BL21 (DE3) cells. A digest of the protocol:
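Recombinant PfdUTPase expressed in E. coli BL21(DE3) and purified by phosphocellulose and gel filtration to ~96% purity. Continuous stopped-flow assay following proton release with cresol red/bicine (50:2000 µM, 573 nm). Mix: 30 nM enzyme, 50 µM dUTP, 5 mM MgCl2, 2.5 mM DTT, 1.25 mg/mL BSA, 100 mM KCl. KMapp from integrated Michaelis-Menten fits, plotted against [I] to give Ki.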

Test [7] concerns Trypanosoma brucei rhodesiense. The experiment in a line: Inhibitory constant against Trypanosoma brucei rhodesiense upon incubation with the compound at 37 degrees C under a 5% CO2 atmosphere for 72 hours. Format: functional, organism-based.
In test [8] the target is T4, Deoxyuridine 5'-triphosphate nucleotidohydrolase, mitochondrial (Homo sapiens, UniProt P33316).
T4 sequence (P33316 whole entry): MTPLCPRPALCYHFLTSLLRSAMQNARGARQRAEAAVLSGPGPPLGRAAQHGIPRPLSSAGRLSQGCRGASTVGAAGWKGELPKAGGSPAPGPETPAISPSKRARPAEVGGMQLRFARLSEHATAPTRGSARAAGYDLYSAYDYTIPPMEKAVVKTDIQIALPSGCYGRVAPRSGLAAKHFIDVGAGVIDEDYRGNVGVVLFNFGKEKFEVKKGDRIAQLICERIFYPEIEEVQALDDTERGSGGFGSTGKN
The experiment in a line: Inhibitory constant against human deoxyuridine 5'-triphosphate nucleotidohydrolase expressed in Escherichia coli BL21 (DE3) cells. A digest of the protocol:
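Human dUTPase expressed in E. coli BL21(DE3) and purified like the Plasmodium enzyme (phosphocellulose, then gel filtration). dUTP hydrolysis followed continuously by stopped-flow as pH-indicator absorbance (cresol red/bicine, 50:2000 µM, 573 nm). Apparent KM from integrated Michaelis-Menten fits at each inhibitor concentration; Ki from linear KMapp versus [I].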

The subject of test [9] is Leishmania donovani. Put plainly: In vitro growth inhibitory activity against Leishmania donovani amastigotes at 37 degrees C under a 5% CO2 atmosphere for 96 hours. Format: functional, organism-based. A digest of the protocol: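 Mouse peritoneal macrophages in RPMI 1640 with 10% heat-inactivated FBS, infected after 24 h with L. donovani amastigotes at 3:1 (amastigote:macrophage). Free amastigotes washed out at 4 h. Next day, drug-containing medium added for 96 h at 37 °C, 5% CO2. Slides methanol-fixed and Giemsa-stained. Percentage of infected macrophages scored microscopically versus control; IC50 by linear regression. Twice independently, in duplicate.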

Broadly, the IC50 is the midpoint of a concentration-inhibition curve. High values mean a need for much substance, low ones inhibition by little substance. By Ki is commonly meant a dissociation constant, usually derived from enzyme kinetics or from competition with a known ligand. A low value points to tighter binding. For the compound `O=c1ccn(C2CC(F)C(CO[Si](c3ccccc3)(c3ccccc3)c3ccccc3)O2)c(=O)[nH]1` (stereo not given), in test [1], the SI entry is “Not Relevant”. The IC50 in test [2] amounted to 84 µM; in test [3] it was 86 µM; in test [5], 1 µM; in [7] it was 4.5 µM. The inhibition constant Ki in test [4] is more than 1000 µM; in [6], 975 µM; in test [8], more than 1000 µM.

Take `CC(=O)NCC1OC(n2ccc(=O)[nH]c2=O)CC1O` (stereo not given): in test [1], the SI result was “Not Relevant”. Moreover, the concentration for half-maximal inhibition (IC50) in test [2] was more than 335 µM; in test [3], more than 335 µM; in test [9], more than 112 µM; in test [5], more than 19 µM; in [7], 194 µM. In addition, the inhibition constant Ki in test [4], in test [6] and in test [8] was more than 1000 µM each time.

Consider `NS(=O)(=O)OC[C@H]1O[C@@H](n2ccc(=O)[nH]c2=O)C[C@@H]1O`, for which the SI entry in [1] is “Not Relevant”. Moreover, the IC50 in test [2] is more than 293 µM; in test [9], more than 98 µM; in test [5], more than 163 µM; in [7], 145 µM. The Ki in test [4] is 707 µM; in [6], more than 1000 µM; in [8], more than 1000 µM.
